Screening results deposited in PubChem by several laboratories.
Most compounds without a hit are left out; they make up all but 3.4% or so of the library.
AHR activator = AHR activators, primary screen, cell-based, luminescence, luciferase reporter, human. activation, % at 5 µM. 320,000 compounds, 2.5% hits. Aryl hydrocarbon receptor (Homo sapiens), P35869. AHR-responsive luciferase reporter cells; in the data active means activation above about 47%;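 further: 0% = vehicle wells and 100% = reference agonist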
A3A deaminase = APOBEC3A ssDNA deaminase inhibitors, primary screen, selectivity assay for APOBEC3G inhibitor project, biochemical, FAM/TAMRA oligo cleavage fluorescence | recombinant A3A, FAM/TAMRA ssDNA deamination fluorescence | inhibition, % at 20 µM | DNA dC->dU-editing enzyme APOBEC-3A (Homo sapiens), P31941 | 330,000 compounds, 0.41% hits;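 active means at least 40% inhibition at 20 µM here, with at most 30% in a related deaminase screen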;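 further: plate controls were A3A with DMSO for no effect and wells lacking A3A enzyme for full effect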
PolyA inhibitor = polyadenylation inhibitors in yeast reporter cells, primary screen, luminescence, S. cerevisiae | activity score, % at 12 µM | 300,000 compounds, 0.02% hits | S. cerevisiae SKY197-pL101 polyadenylation reporter, beta-gal luminescence; efflux-impaired pdr1/pdr3 knockout yeast; score 100 = 6 SD above DMSO;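 active means lowest replicate activity score at least 50, where 100 means six control SD above control mean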;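 further: yeast exposed to compound for 9 h at 30 °C; higher score means more reporter readthrough which indicates perturbed polyadenylation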
UCH37 DUB inh = inhibitors of human UCH37 deubiquitinase, primary screen, biochemical, Ub-AMC cleavage, fluorescence; Ubiquitin carboxyl-terminal hydrolase isozyme L5 (Homo sapiens), Q9Y5K5; inhibition, % (test concentration not listed); 330,000 compounds, 0.33% hits; purified proteasome/UCH37;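 active means mean inhibition over replicate wells above about 20%, limit read from the data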;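 further: 0% = compound-free wells with enzyme and 100% = wells lacking proteasome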
Target sequence (Q9Y5K5 whole entry, looked up): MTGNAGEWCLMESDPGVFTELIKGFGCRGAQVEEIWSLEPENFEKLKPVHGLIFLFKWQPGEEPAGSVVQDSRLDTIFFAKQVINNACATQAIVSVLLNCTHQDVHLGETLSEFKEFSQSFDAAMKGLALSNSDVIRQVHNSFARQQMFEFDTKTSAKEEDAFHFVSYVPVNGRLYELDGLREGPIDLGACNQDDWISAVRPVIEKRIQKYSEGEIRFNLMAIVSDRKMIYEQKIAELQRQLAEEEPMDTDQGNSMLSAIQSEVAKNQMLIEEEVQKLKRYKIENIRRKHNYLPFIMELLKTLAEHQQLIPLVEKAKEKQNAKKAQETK
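Reagent: Ub-AMC substrate; assay system: Proteasome-associated human UCH37 deubiquitinase; controls: no-proteasome and no-compound wells; read-out: % inhibition of Ub-AMC cleavage fluorescence; timing: 30 min preincubation with enzyme, 25 min cleavage at room temperature; signal: AMC fluorescence from Ub-AMC cleavage, excitation 355 nm, emission 460 nm; buffer or medium: Tris-HCl pH 7.4 plus ovalbumin, ATP-MgCl2, DTT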
Arrestin-AP2 inh = inhibitors of beta-arrestin/AP2 binding, primary screen, biochemical, GPCR trafficking, flow cytometry; FITC-arrestin peptide / GST-AP2 beads; AP2 beta2 appendage carries R879A mutation; 340,000 compounds, 0.31% hits; beta-arrestin 1 C-terminal peptide binding to AP2 beta2-adaptin appendage (human); inhibition, % at 10 µM;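 active means inhibition above a set limit, near 3 SD of compounds lacking own fluorescence, cut at about 54% in these data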;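 further: plate controls were DMSO wells for no effect and 5 µM unlabelled arrestin peptide for full effect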
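system = GST-tagged AP2 beta2-adaptin appendage (R879A) on 4 µm glutathione beads | reagent = FITC-labelled arrestin peptide probe, 50 nM final | schedule = compound with beads 12 min RT, then probe 1 h RT | signal = HyperCyt-sampled flow cytometry, FL1 channel, ex 488/em 535 nm | read-out = percent response from loss of bead-bound FITC fluorescence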
APOBEC3G inh = APOBEC3G DNA deaminase inhibitors, primary screen, biochemical, fluorescence, single-stranded DNA substrate, uHTS | recombinant A3G, ssDNA deamination FAM/TAMRA fluorescence | inhibition, % at 20 µM | 330,000 compounds, 0.28% hits | AID 493012, 2011;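 active means inhibition of at least 40% at 20 µM, with no more than 30% in the related APOBEC3A deaminase screen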;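 further: plate controls were DMSO wells with A3G for no effect and wells lacking A3G enzyme for full effect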
Target sequence (Q9HC16 whole entry, looked up): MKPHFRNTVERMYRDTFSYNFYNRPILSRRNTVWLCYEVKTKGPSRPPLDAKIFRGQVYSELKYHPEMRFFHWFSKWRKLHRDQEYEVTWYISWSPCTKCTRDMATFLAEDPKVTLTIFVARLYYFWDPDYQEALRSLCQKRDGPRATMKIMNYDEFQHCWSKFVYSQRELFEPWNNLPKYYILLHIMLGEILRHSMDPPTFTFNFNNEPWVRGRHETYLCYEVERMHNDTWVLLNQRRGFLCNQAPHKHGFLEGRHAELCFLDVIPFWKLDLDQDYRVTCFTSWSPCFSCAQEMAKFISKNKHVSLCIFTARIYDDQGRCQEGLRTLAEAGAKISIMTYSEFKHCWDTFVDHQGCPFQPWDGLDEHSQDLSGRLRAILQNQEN
* hit, by the source's call.

How did CC(=O)Nc1cccc(C(C)=NNC(=O)c2ccc(Cn3nc([N+](=O)[O-])c(Cl)c3C)o2)c1 do in these assays?
UCH37 DUB inh: 1

What do the screens show for `Cn1c(=O)c2nnn(N=C(c3ccccc3)C3CC3)c2n(C)c1=O`?
UCH37 DUB inh: 34*

How did O=C(NC(Cc1c[nH]c2ccccc12)C(=O)NN=Cc1cccnc1)c1cccs1 (configuration not stated) do in these assays?
UCH37 DUB inh: 4

What do the screens show for `COc1ccccc1NC(=O)c1csc2c1CCC(C)C2` (configuration not stated)?
AHR activator: 55*; A3A deaminase: 1; PolyA inhibitor: -13; UCH37 DUB inh: 1; Arrestin-AP2 inh: -19; APOBEC3G inh: -8

Results for COc1ccc(C(CNC(=O)c2oc3c(Cl)cccc3c2C)N2CCCC2)cc1 (configuration not stated) ?
AHR activator: 50*; A3A deaminase: -1; PolyA inhibitor: -12; UCH37 DUB inh: 4; Arrestin-AP2 inh: 23; APOBEC3G inh: 0

Results for CCOc1ccccc1C(=O)NC(C(=O)N(C)Cc1ccc2c(c1)OCO2)C(C)C (configuration not stated) ?
AHR activator: 6; A3A deaminase: 2; UCH37 DUB inh: 5; Arrestin-AP2 inh: -10; APOBEC3G inh: -6

How did CC(=O)Nc1cccc(Nc2nc(-c3ccccc3)nc3ccccc23)c1 do in these assays?
AHR activator: 62*; A3A deaminase: 4; PolyA inhibitor: -11; UCH37 DUB inh: -80; Arrestin-AP2 inh: -23; APOBEC3G inh: 2

Results for Cc1cc(N2CCN(c3ccc(F)cc3)CC2)nc2cc(O)ccc12 ?
AHR activator: 98*; A3A deaminase: 1; PolyA inhibitor: -18; UCH37 DUB inh: -34; Arrestin-AP2 inh: 13; APOBEC3G inh: 3

How did CCN(CC)c1ccc(/C=N/NC(=O)c2c[nH]c3ccccc23)cc1 do in these assays?
AHR activator: 50*; A3A deaminase: -4; PolyA inhibitor: -11; Arrestin-AP2 inh: -4; APOBEC3G inh: -9

Results for CN(CC(=O)Nc1ccc(N2CCOCC2)cc1)CC(=O)Nc1ccc(N2CCOCC2)cc1 ?
AHR activator: 52*; A3A deaminase: 4; PolyA inhibitor: 8; UCH37 DUB inh: 4; Arrestin-AP2 inh: 33; APOBEC3G inh: 0

What do the screens show for `CCOCC(=O)Nc1c(C(=O)OCC)oc2ccccc12`?
AHR activator: 68*; A3A deaminase: 5; PolyA inhibitor: -2; UCH37 DUB inh: 0; Arrestin-AP2 inh: -3; APOBEC3G inh: -2

Results for CCC(Cc1ccccc1)=NNC(=O)c1cc([N+](=O)[O-])cc([N+](=O)[O-])c1 ?
UCH37 DUB inh: 1

Results for Cc1ccccc1NCC(=O)N/N=C/c1c[nH]c2ccccc12 ?
AHR activator: 62*; A3A deaminase: -1; PolyA inhibitor: 3; Arrestin-AP2 inh: -1; APOBEC3G inh: -1

How did CSCCC(NC(=O)c1ccc(Cl)cc1)C(=O)OCC(=O)NCc1ccco1 (configuration not stated) do in these assays?
AHR activator: 2; A3A deaminase: 0; PolyA inhibitor: -9; UCH37 DUB inh: 4; Arrestin-AP2 inh: 5; APOBEC3G inh: -4

Results for Cc1cc(C)nc(NS(=O)(=O)c2ccc(N)cc2)n1 ?
AHR activator: -2; A3A deaminase: -2; PolyA inhibitor: -13; UCH37 DUB inh: 2; Arrestin-AP2 inh: 3; APOBEC3G inh: -8

Results for O=C(COc1ccccc1)NNc1nc2ccccc2s1 ?
AHR activator: 50*; A3A deaminase: 2; PolyA inhibitor: 8; UCH37 DUB inh: 0; Arrestin-AP2 inh: 31; APOBEC3G inh: 3

What do the screens show for `O=C(NN=Cc1ccc([N+](=O)[O-])cc1)c1cc(C2CC2)[nH]n1`?
UCH37 DUB inh: 7

Results for COc1ccc(COC(=O)NN=C(C)CC(=O)Nc2c(C)cc(C)cc2C)cc1 ?
UCH37 DUB inh: 4

What do the screens show for `CN1C(=O)S/C(=C/c2cccnc2)C1=O`?
AHR activator: 0; A3A deaminase: 0; PolyA inhibitor: -2; UCH37 DUB inh: 8; Arrestin-AP2 inh: 19; APOBEC3G inh: -1

How did COc1ccc(-c2nc3ccc(N4CCN(C)CC4)cc3c(=O)[nH]2)cc1 do in these assays?
AHR activator: 56*; A3A deaminase: -2; PolyA inhibitor: 1; UCH37 DUB inh: -201; Arrestin-AP2 inh: 21; APOBEC3G inh: -4

How did CC(C)c1ccc(COc2ccc(C(=O)N3CCOCC3)cc2)cc1 do in these assays?
AHR activator: 2; A3A deaminase: -2; PolyA inhibitor: 12; UCH37 DUB inh: 5; Arrestin-AP2 inh: -2; APOBEC3G inh: -2

Results for Cc1ccc2[nH]c(=O)c(-c3nc4ccccn4c3NCc3ccco3)cc2c1 ?
AHR activator: 48*; A3A deaminase: 1; PolyA inhibitor: -9; UCH37 DUB inh: 4; Arrestin-AP2 inh: 10; APOBEC3G inh: -4

What do the screens show for `N#CC1=C2SCN(c3ccccc3)CN2C(=O)CC1c1ccccc1Cl` (configuration not stated)?
AHR activator: 13; A3A deaminase: -1; PolyA inhibitor: 6; UCH37 DUB inh: 3; Arrestin-AP2 inh: 8; APOBEC3G inh: 57*

What do the screens show for `Cn1cccc1/C=C1\SC(=S)N(Nc2ccccc2)C1=O`?
AHR activator: 2; A3A deaminase: 1; PolyA inhibitor: 0; UCH37 DUB inh: 4; Arrestin-AP2 inh: -16; APOBEC3G inh: -3

What do the screens show for `CC12CCC(CC1=NO)C2(C)C` (configuration not stated)?
UCH37 DUB inh: 1

Results for S=C(NN=Cc1ccc2ncccc2c1)Nc1cccnc1 ?
UCH37 DUB inh: 4

How did COc1cccc(OC)c1C(=O)Nc1sc2c(c1C#N)CCC2 do in these assays?
AHR activator: 54*; A3A deaminase: 3; PolyA inhibitor: -9; UCH37 DUB inh: -20; Arrestin-AP2 inh: -14; APOBEC3G inh: 3

What do the screens show for `CSc1ccc(C=NNC(=O)CN2CCN(Cc3ccccc3)CC2)cc1`?
UCH37 DUB inh: -8

Results for O=C(Nc1ccccc1)N(O)c1ccc(Cl)cc1 ?
AHR activator: 60*; A3A deaminase: 2; PolyA inhibitor: 3; UCH37 DUB inh: 5; Arrestin-AP2 inh: 2; APOBEC3G inh: -5
